# Experimental data published in ChEMBL document CHEMBL6078712, “Triterpenoid phthalimides as selective anti-cancer agents targeting mitochondrial apoptosis” (Eur J Med Chem, 2025).
# pIC50: −log10 of the molar value. Active and inactive are the calls of the source. The calls are words filed in the database; no cut-off is given here.
# Key:
# [1] = Stability in human plasma assessed as compound remaining at 2 uM incubated for 60 mins by RF-MS analysis; assay type: ADME, cell-free; conditions: read-out: Stability
# Outline: (§1)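 Human plasma stability, plasma protein binding and liver microsome stability, each run in triplicate. Error deviations below 10 %.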
# K562 = experiment: Cytotoxicity against human K562 cells assessed as inhibition of cell growth incubated for 72 hrs by MTS assay; assay type: functional, cell-based; conditions: K562, 72 h
# Outline: (§2)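 MTS assay on eight human cancer lines and two non-tumour fibroblast lines. IC50 is the concentration that inhibits cell growth by 50 %. SD typically up to 15 % of the mean.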
# CCRF-CEM [2] = experiment: Inhibition of RNA synthesis in human CCRF-CEM cells at 1 times IC50 incubated for 24 hrs by BrU incorporation based flow cytometry; assay type: functional
# Outline: (§3)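 Fixed in 1 % paraformaldehyde/0.05 % NP-40 (15 min at room temperature, then 4 °C overnight). Stained with cross-reacting anti-BrdU plus FITC secondary (45 min each), then PI/RNase A. Flow cytometry; % BrU-positive cells.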
# CCRF-CEM [3] = experiment: Induction of apoptosis in human CCRF-CEM cells assessed as upregulation of BID expression at 1 to 5 times IC50 incubated for 24 hrs by Western blotting analysis; assay type: functional, cell-based
# Outline: (§4)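 30 µg protein per lane on SDS-PAGE, transferred to nitrocellulose, blocked in 5 % BSA/TBS-Tween. Primary antibodies overnight at 4 °C (Akt, P-Akt Ser473, STAT-3, caspase-3, PARP, cyclin D, cyclin A, Bcl-xL, Bak, Bid, Bim), then HRP secondary and ECL detection. GAPDH as loading control.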
# [4] = Cytotoxicity against human BJ cells assessed as inhibition of cell growth incubated for 72 hrs by MTS assay; assay type: toxicity, cell-based; outline: as §2
# CEM-DNR = experiment: Cytotoxicity against human CEM-DNR cells assessed as inhibition of cell growth incubated for 72 hrs by MTS assay; assay type: functional, cell-based; outline: as §2
# A549 = experiment: Cytotoxicity against human A549 cells assessed as inhibition of cell growth incubated for 72 hrs by MTS assay; assay type: functional, cell-based; conditions: A549, 72 h; outline: as §2
# CCRF-CEM [5] = experiment: Induction of apoptosis in human CCRF-CEM cells assessed as early apoptotic cells at 5 times IC50 incubated for 24 hrs by Annexin V-FITC and PI staining based flow cytometric analysis (reference value: 2.1 %); assay type: functional
# Outline: (§5)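 Washed in Ca2+-containing binding buffer, then stained 15 min at room temperature in the dark with Annexin V-FITC and propidium iodide (PI at half the kit-recommended level). Read at once by flow cytometry with a 488 nm laser, ≥10,000 cells. Debris excluded; quadrants viable, early apoptotic, late apoptotic/necrotic, necrotic. Three independent experiments.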
# CCRF-CEM [6] = experiment: Induction of apoptosis in human CCRF-CEM cells assessed as necrotic cells at 1 times IC50 incubated for 24 hrs by Annexin V-FITC and PI staining based flow cytometric analysis (reference value: 0.4 %); assay type: functional; outline: as §5
# CCRF-CEM [7] = experiment: Inhibition of RNA synthesis in human CCRF-CEM cells at 5 times IC50 incubated for 24 hrs by BrU incorporation based flow cytometry; assay type: functional; outline: as §3
# CCRF-CEM [8] = experiment: Induction of apoptosis in human CCRF-CEM cells assessed as viable cells at 5 times IC50 incubated for 24 hrs by Annexin V-FITC and PI staining based flow cytometric analysis (reference value: 97.4 %); assay type: functional; outline: as §5
# CCRF-CEM [9] = experiment: Inhibition of DNA synthesis in human CCRF-CEM cells at 1 times IC50 incubated for 24 hrs by BrdU incorporation based flow cytometry; assay type: functional
# Outline: (§6)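 Fixed in ice-cold 70 % ethanol, DNA denatured in 2 M HCl for 30 min, neutralised with borax. Stained with anti-BrdU plus FITC secondary, then PI/RNase A for 1 h. Flow cytometry; % BrdU-positive cells.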
# CCRF-CEM [10] = experiment: Induction of apoptosis in human CCRF-CEM cells assessed as downregulation of BCL-XL expression at 5 times IC50 incubated for 24 hrs by Western blotting analysis; assay type: functional, cell-based; outline: as §4
# [11] = Stability in human plasma assessed as compound remaining at 2 uM incubated for 15 mins by RF-MS analysis; assay type: ADME, cell-free; conditions: read-out: Stability; outline: as §1
# CCRF-CEM [12] = experiment: Induction of apoptosis in human CCRF-CEM cells assessed as late apoptotic cells at 1 times IC50 incubated for 24 hrs by Annexin V-FITC and PI staining based flow cytometric analysis (reference value: 0.4 %); assay type: functional; outline: as §5
# [13] = Stability in human plasma assessed as compound remaining at 2 uM incubated for 30 mins by RF-MS analysis; assay type: ADME, cell-free; conditions: read-out: Stability; outline: as §1
# U2OS = experiment: Cytotoxicity against human U2OS cells assessed as inhibition of cell growth incubated for 72 hrs by MTS assay; assay type: functional, cell-based; outline: as §2
# CCRF-CEM [14] = experiment: Induction of apoptosis in human CCRF-CEM cells assessed as viable cells at 1 times IC50 incubated for 24 hrs by Annexin V-FITC and PI staining based flow cytometric analysis (reference value: 97.4 %); assay type: functional; outline: as §5
# CCRF-CEM [15] = experiment: Induction of apoptosis in human CCRF-CEM cells assessed as necrotic cells at 5 times IC50 incubated for 24 hrs by Annexin V-FITC and PI staining based flow cytometric analysis (reference value: 0.4 %); assay type: functional; outline: as §5
# CCRF-CEM [16] = experiment: Induction of apoptosis in human CCRF-CEM cells assessed as upregulation of BIM expression at 1 to 5 times IC50 incubated for 24 hrs by Western blotting analysis; assay type: functional, cell-based; outline: as §4
# [17] = Plasma protein binding in human assessed as fraction bound at 10 uM incubated for 4 hrs by rapid equilibrium dialysis based RF-MS analysis; assay type: ADME, cell-free; conditions: read-out: PPB (converted); outline: as §1
# HCT 116 TP53(-/-) = experiment: Cytotoxicity against human HCT116-p53-null cells assessed as inhibition of cell growth incubated for 72 hrs by MTS assay; assay type: functional, cell-based; outline: as §2
# CCRF-CEM [18] = experiment: Cytotoxicity against human CCRF-CEM cells assessed as inhibition of cell growth incubated for 72 hrs by MTS assay; assay type: functional, cell-based; outline: as §2
# CCRF-CEM [19] = experiment: Inhibition of DNA synthesis in human CCRF-CEM cells at 5 times IC50 incubated for 24 hrs by BrdU incorporation based flow cytometry; assay type: functional; outline: as §6
# Mitochondrial membrane = experiment: Induction of mitochondrial membrane potential depolarization in human CCRF-CEM cells assessed as fold increase in fluorescence intensity incubated for 24 hrs by JC-1 staining based flow cytometry; assay type: cell membranes
# CCRF-CEM [20] = experiment: Induction of apoptosis in human CCRF-CEM cells assessed as early apoptotic cells at 1 times IC50 incubated for 24 hrs by Annexin V-FITC and PI staining based flow cytometric analysis (reference value: 2.1 %); assay type: functional; outline: as §5
# CCRF-CEM [21] = experiment: Induction of apoptosis in human CCRF-CEM cells assessed as late apoptotic cells at 5 times IC50 incubated for 24 hrs by Annexin V-FITC and PI staining based flow cytometric analysis (reference value: 0.4 %); assay type: functional; outline: as §5
# [22] = Cytotoxicity against human K562-Tax cells assessed as inhibition of cell growth incubated for 72 hrs by MTS assay; assay type: functional, cell-based; outline: as §2
# [23] = Metabolic stability in human liver microsomes assessed as parent compound remaining at 2 uM incubated for 60 mins in presence of NADPH by RF-MS analysis; assay type: ADME, Microsome; conditions: read-out: Stability; outline: as §1
# CCRF-CEM [24] = experiment: Induction of cell cycle arrest in human CCRF-CEM cells assessed as downregulation of Cyclin A expression at 5 times IC50 incubated for 24 hrs by Western blotting analysis; assay type: functional, cell-based; outline: as §4
# HCT-116 = experiment: Cytotoxicity against human HCT-116 cells assessed as inhibition of cell growth incubated for 72 hrs by MTS assay; assay type: functional, cell-based; conditions: HCT-116, 72 h; outline: as §2
# [25] = Metabolic stability in human liver microsomes assessed as parent compound remaining at 2 uM incubated for 15 mins in presence of NADPH by RF-MS analysis; assay type: ADME, Microsome; conditions: read-out: Stability; outline: as §1
# [26] = Stability in human plasma assessed as compound remaining at 2 uM incubated for 120 mins by RF-MS analysis; assay type: ADME, cell-free; conditions: read-out: Stability; outline: as §1
# [27] = Metabolic stability in human liver microsomes assessed as parent compound remaining at 2 uM incubated for 30 mins in presence of NADPH by RF-MS analysis; assay type: ADME, Microsome; conditions: read-out: Stability; outline: as §1
# [28] = Cytotoxicity against human MRC5 cells assessed as inhibition of cell growth incubated for 72 hrs by MTS assay; assay type: toxicity, cell-based; outline: as §2
smiles,measurement,setting,value
CC1(C)[C@@H](O)CC[C@]2(C)[C@H]3CC[C@@H]4[C@H]5[C@H](c6cc7c(c(-c8ccccc8)c6)C(=O)N(c6ccccc6)C7=O)CC[C@]5(C(=O)O)CC[C@@]4(C)[C@]3(C)CC[C@@H]12,"remaining at 1 h, 2 µM",[1],100%
same,pIC50,K562,< 4.30
same,inhibition (INH),CCRF-CEM [2],28.4%
same,Activity,CCRF-CEM [3],Active
same,IC50 at 72 h,[4],> 50 µM
same,pIC50,CEM-DNR,4.70
same,pIC50,A549,< 4.30
same,Activity,CCRF-CEM [5],5.1%
same,Activity,CCRF-CEM [6],0%
same,inhibition (INH),CCRF-CEM [7],16.1%
same,Activity,CCRF-CEM [8],90.4%
same,inhibition (INH),CCRF-CEM [9],35.2%
same,Activity,CCRF-CEM [10],Active
same,"remaining at 0.25 h, 2 µM",[11],96%
same,Activity,CCRF-CEM [12],3.9%
same,"remaining at 0.5 h, 2 µM",[13],95%
same,pIC50,U2OS,4.59
same,Activity,CCRF-CEM [14],90.7%
same,Activity,CCRF-CEM [15],0%
same,Activity,CCRF-CEM [16],Active
same,"fraction unbound at 4 h, 10 µM",[17],0.231
same,pIC50,HCT 116 TP53(-/-),< 4.30
same,pIC50,CCRF-CEM [18],5.29
same,inhibition (INH),CCRF-CEM [19],37.8%
same,Activity,Mitochondrial membrane,Dose-dependent-effect
same,Activity,CCRF-CEM [20],5.4%
same,Activity,CCRF-CEM [21],4.5%
same,pIC50,[22],4.64
same,"remaining at 1 h, 2 µM",[23],79%
same,Activity,CCRF-CEM [24],Active
same,pIC50,HCT-116,4.53
same,"remaining at 0.25 h, 2 µM",[25],92%
same,"remaining at 2 h, 2 µM",[26],89%
same,"remaining at 0.5 h, 2 µM",[27],87%
same,IC50 at 72 h,[28],> 50 µM
